Assay results from ChEMBL document CHEMBL4376835, “Discovery of Nonpungent Transient Receptor Potential Vanilloid 1 (TRPV1) Agonist as Strong Topical Analgesic” (J Med Chem, 2020).

Columns and labels:
[1] = Genotoxicity in Salmonella typhimurium TA1538 incubated for 48 hrs in presence of rat S9 by Ames test; format: toxicity, subcellular; conditions: salmonella enterica subsp. enterica serovar typhimurium, s9, 48 h
[2] = tested on: Mus musculus; assay: Analgesic activity in ip dosed formalin-induced nociception ICR mouse model assessed as reduction in pain behaviour by measuring less licking of formalin injected hind paw pretreated with compound 30 mins prior to formalin induction measured during first phase (0-5 mins after formalin injection) by formalin test; format: functional
Outline: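 Mice were dosed i.p. with 0.1–10 mg/kg, with vehicle and gabapentin (50, 100 mg/kg i.p.) arms. 2% formalin was injected into the dorsal hindpaw, and paw-licking time was recorded for the first phase (5 min) and the second phase (20–30 min). ED50 was taken from the dose–response. Mean±SEM, n=8.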

CC(C)(C)c1nc(-c2cccc(Cl)c2)c(CNC(=O)Nc2ccc(CO)c(F)c2)s1
Activity [1]: Non-Toxic
Activity [2]: Dose-dependent effect
ED50 [2]: 0.79 mg/kg
